Source: ChEMBL document CHEMBL1137338, “Effects of substitution on 9-(3-bromo-4-fluorophenyl)-5,9-dihydro-3H,4H-2,6-dioxa-4- azacyclopenta[b]naphthalene-1,8-dione, a dihydropyridine ATP-sensitive potassium channel opener” (J Med Chem, 2006)

What follows are compounds tested against Sulfonylurea receptor 2, Kir6.2 (Homo sapiens, UniProt O60706+Q14654) (assay: Ability to open human urinary bladder Kir6.2 channel containing SUR2B in Ltk cells by FLIPR assay).
Assay type: functional, cell-based
Method in brief: (§1)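 Ltk- cells stably transfected with the Kir6.2/SUR2B exon 17- splice variant. Membrane potential was followed with DiBAC dye in a 96-well cell-based kinetic fluorescence (FLIPR) assay. The highest concentration tested was 10 µM. Each compound's maximal fluorescence response was expressed as % of the response to the reference opener.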

Sulfonylurea receptor 2, Kir6.2, sequence (Q14654 whole entry): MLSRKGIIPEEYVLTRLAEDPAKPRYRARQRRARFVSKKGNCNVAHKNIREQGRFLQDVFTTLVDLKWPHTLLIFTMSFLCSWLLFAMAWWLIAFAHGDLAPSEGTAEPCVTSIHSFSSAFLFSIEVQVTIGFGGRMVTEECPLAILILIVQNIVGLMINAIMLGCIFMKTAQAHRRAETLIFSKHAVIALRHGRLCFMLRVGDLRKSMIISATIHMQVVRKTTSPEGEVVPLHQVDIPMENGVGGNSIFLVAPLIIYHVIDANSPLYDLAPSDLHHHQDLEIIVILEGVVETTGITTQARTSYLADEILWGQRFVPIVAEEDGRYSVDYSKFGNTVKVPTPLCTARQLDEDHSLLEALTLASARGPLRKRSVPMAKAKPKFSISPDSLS
Sulfonylurea receptor 2, Kir6.2, sequence (O60706 whole entry): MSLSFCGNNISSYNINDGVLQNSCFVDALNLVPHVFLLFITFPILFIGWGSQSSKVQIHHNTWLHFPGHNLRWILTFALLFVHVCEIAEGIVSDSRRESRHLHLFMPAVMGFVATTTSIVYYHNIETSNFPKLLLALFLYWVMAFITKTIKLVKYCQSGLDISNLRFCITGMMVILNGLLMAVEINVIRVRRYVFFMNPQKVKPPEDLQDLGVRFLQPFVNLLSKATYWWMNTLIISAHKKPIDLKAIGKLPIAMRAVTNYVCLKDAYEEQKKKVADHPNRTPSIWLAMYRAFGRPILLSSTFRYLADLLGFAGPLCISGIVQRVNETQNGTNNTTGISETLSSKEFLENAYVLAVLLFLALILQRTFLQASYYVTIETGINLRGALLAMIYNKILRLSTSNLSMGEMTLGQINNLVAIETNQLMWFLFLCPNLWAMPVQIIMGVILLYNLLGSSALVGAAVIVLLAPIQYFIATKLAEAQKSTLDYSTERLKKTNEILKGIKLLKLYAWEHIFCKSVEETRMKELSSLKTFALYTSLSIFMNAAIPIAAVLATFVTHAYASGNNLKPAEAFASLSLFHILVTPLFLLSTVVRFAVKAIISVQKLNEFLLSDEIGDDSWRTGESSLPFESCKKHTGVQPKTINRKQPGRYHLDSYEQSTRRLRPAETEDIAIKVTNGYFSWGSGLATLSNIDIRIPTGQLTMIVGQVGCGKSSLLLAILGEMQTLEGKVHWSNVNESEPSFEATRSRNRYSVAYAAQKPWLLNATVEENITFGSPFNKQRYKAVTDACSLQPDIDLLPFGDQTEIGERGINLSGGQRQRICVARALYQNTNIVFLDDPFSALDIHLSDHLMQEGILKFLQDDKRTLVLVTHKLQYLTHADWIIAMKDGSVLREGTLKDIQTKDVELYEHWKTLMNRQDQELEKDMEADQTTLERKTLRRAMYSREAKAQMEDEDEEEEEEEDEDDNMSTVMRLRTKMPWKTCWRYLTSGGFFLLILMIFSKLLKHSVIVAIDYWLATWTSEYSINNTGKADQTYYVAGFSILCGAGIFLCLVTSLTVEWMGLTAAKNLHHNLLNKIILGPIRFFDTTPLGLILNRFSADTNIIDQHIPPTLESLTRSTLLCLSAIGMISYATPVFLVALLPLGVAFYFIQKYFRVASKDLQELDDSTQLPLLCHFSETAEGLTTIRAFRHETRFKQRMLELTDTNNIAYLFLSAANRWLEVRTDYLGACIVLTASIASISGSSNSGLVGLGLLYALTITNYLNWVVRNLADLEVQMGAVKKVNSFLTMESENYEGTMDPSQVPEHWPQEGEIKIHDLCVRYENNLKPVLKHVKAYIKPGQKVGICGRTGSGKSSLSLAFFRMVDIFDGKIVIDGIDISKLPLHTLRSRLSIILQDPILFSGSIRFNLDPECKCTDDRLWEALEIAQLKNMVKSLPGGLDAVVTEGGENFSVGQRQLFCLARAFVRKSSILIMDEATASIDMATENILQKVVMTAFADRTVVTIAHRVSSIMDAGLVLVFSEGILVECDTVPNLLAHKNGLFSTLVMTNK

Point of comparison: `CC[C@H]1OCC(O)=C2C1=NC1=C(C(=O)COC1)[C@H]2c1ccc(C)c(Br)c1` (stereo in doubt; 78b), EC50 5.62 µM. Against it:
- CC[C@H]1OCC(O)=C2C1=NC1=C(C(=O)COC1)[C@H]2c1ccc(C)c(Br)c1 (stereo in doubt; 78a) — 7.8-fold lower, 0.724 µM

What follows are compounds tested against Sulfonylurea receptor 2, Kir6.2 (Homo sapiens) (UniProt Q14654+O60706) (assay: Ability to open human urinary bladder Kir6.2 containing SUR2B in Ltk cells by FLIPR assay relative to P1075).
Assay type: functional, cell-based
Method in brief: as §1

Point of comparison: `CCC[C@@H]1OC(O)=C2C1=NC1=C(C(=O)COC1)[C@H]2c1ccc(F)c(Br)c1` (racemic), Efficacy 90%. Against it:
- CCCC[C@H]1OC(O)=C2C1=NC1=C(C(=O)COC1)[C@H]2c1ccc(F)c(Br)c1 (racemic) — lower, 61%
- CCC[C@H]1OC(O)=C2C1=NC1=C(C(=O)COC1)[C@H]2c1ccc(Br)c(Br)c1 (racemic) — higher, 119%
- CCC[C@H]1OC(O)=C2C1=NC1=C(C(=O)COC1)[C@H]2c1ccc(Br)c(Cl)c1 (racemic) — higher, 97%
- CCC[C@H]1OC(O)=C2C1=NC1=C(C(=O)COC1)[C@H]2c1ccc(C)c(Br)c1 (racemic) — higher, 104%
- CCC[C@H]1OC(O)=C2C1=NC1=C(C(=O)COC1)[C@H]2c1ccc(Cl)c(Br)c1 (racemic) — higher, 120%
- CCC[C@H]1OC(O)=C2C1=NC1=C(C(=O)COC1)[C@H]2c1ccc(Cl)c(Cl)c1 (racemic) — higher, 95%
- CCC[C@H]1OC(O)=C2C1=NC1=C(C(=O)COC1)[C@H]2c1ccc(F)c(Cl)c1 (racemic) — lower, 42%
- CCC[C@H]1OC(O)=C2C1=NC1=C(C(=O)COC1)[C@H]2c1ccc(F)c(I)c1 (racemic) — higher, 105%
- CC[C@@H]1OC(O)=C2C1=NC1=C(C(=O)COC1)[C@H]2c1ccc(F)c(Br)c1 (racemic) — lower, 74%
- CC[C@@H]1OCC(O)=C2C1=NC1=C(C(=O)COC1)[C@H]2c1ccc(F)c(Br)c1 (racemic) — lower, 60%
- CC[C@H]1OC(O)=C2C1=NC1=C(C(=O)C(C)(C)OC1)[C@H]2c1ccc(F)c(Br)c1 (racemic) — lower, 70%
- CC[C@H]1OC(O)=C2C1=NC1=C(C(=O)COC1(C)C)[C@H]2c1ccc(F)c(Br)c1 (racemic) — lower, 48%
- CC[C@H]1OCC(O)=C2C1=NC1=C(C(=O)COC1)[C@H]2c1ccc(Br)c(Br)c1 (racemic) — lower, 76%
- CC[C@H]1OCC(O)=C2C1=NC1=C(C(=O)COC1)[C@H]2c1ccc(Br)c(Cl)c1 (racemic) — lower, 46%
- CC[C@H]1OCC(O)=C2C1=NC1=C(C(=O)COC1)[C@H]2c1ccc(C)c(Br)c1 (racemic) — lower, 70%
- CC[C@H]1OCC(O)=C2C1=NC1=C(C(=O)COC1)[C@H]2c1ccc(Cl)c(Br)c1 (racemic) — lower, 70%
- CC[C@H]1OCC(O)=C2C1=NC1=C(C(=O)COC1)[C@H]2c1ccc(F)c(I)c1 (racemic) — lower, 47%
- COC[C@H]1OC(O)=C2C1=NC1=C(C(=O)COC1)[C@H]2c1ccc(F)c(Br)c1 (racemic) — higher, 103%
- C[C@@H]1OC(O)=C2C1=NC1=C(C(=O)COC1)[C@H]2c1ccc(F)c(Br)c1 (racemic) — higher, 100%
- C[C@@H]1OCC2=C(C1=O)[C@@H](c1ccc(F)c(Br)c1)C1=C(O)OCC1=N2 (racemic) — lower, 81%
- C[C@@H]1OCC2=C(C1=O)[C@H](c1ccc(F)c(Br)c1)C1=C(O)OCC1=N2 (racemic) — higher, 104%
- C[C@H]1OC(O)=C2C1=NC1=C(C(=O)COC1)[C@H]2c1ccc(F)c(Br)c1 (racemic) — lower, 75%
- CC1(C)OCC2=C(C1=O)C(c1ccc(F)c(Br)c1)C1=C(O)OCC1=N2 (single isomer, unassigned; (+)) — higher, 104%
- O=C1COCC2=C1C(c1ccc(F)c(Br)c1)C1=C(O)OCC1=N2 (stereo in doubt; 6) — higher, 92%
- C[C@@H]1OCC2=C(C1=O)[C@@H](c1ccc(F)c(Br)c1)C1=C(O)OCC1=N2 (stereo in doubt; 7b) — higher, 94%
- CC1(C)OCC2=C(C1=O)C(c1ccc(F)c(Br)c1)C1=C(O)OCC1=N2 (stereo in doubt; 9) — lower, 86%
- CC1(C)OCC2=C(C1=O)C(c1ccc(F)c(Br)c1)C1=C(O)OCC1=N2 (stereo in doubt; 9b) — lower, 77%
- C[C@@H]1OC(O)=C2C1=NC1=C(C(=O)COC1)[C@H]2c1ccc(F)c(Br)c1 (stereo in doubt; 17b) — lower, 89%
- C[C@H]1OC(O)=C2C1=NC1=C(C(=O)COC1)[C@H]2c1ccc(F)c(Br)c1 (stereo in doubt; 18a) — lower, 86%
- C[C@H]1OC(O)=C2C1=NC1=C(C(=O)COC1)[C@H]2c1ccc(F)c(Br)c1 (stereo in doubt; 18b) — lower, 85%
- CC[C@@H]1OC(O)=C2C1=NC1=C(C(=O)COC1)[C@H]2c1ccc(F)c(Br)c1 (stereo in doubt; 20a) — higher, 101%
- CC[C@@H]1OC(O)=C2C1=NC1=C(C(=O)COC1)[C@H]2c1ccc(F)c(Br)c1 (stereo in doubt; 20b) — lower, 85%
- CCC[C@@H]1OC(O)=C2C1=NC1=C(C(=O)COC1)[C@H]2c1ccc(F)c(Br)c1 (stereo in doubt; 22a) — lower, 82%
- CCC[C@@H]1OC(O)=C2C1=NC1=C(C(=O)COC1)[C@H]2c1ccc(F)c(Br)c1 (stereo in doubt; 22b) — lower, 66%
- CCC[C@H]1OC(O)=C2C1=NC1=C(C(=O)COC1)[C@H]2c1ccc(F)c(Br)c1 (stereo in doubt; 23a) — lower, 75%
- COC[C@H]1OC(O)=C2C1=NC1=C(C(=O)COC1)[C@H]2c1ccc(F)c(Br)c1 (stereo in doubt; 25a) — higher, 95%
- COC[C@H]1OC(O)=C2C1=NC1=C(C(=O)COC1)[C@H]2c1ccc(F)c(Br)c1 (stereo in doubt; 25b) — higher, 104%
- CCCC[C@H]1OC(O)=C2C1=NC1=C(C(=O)COC1)[C@H]2c1ccc(F)c(Br)c1 (stereo in doubt; 29a) — lower, 62%
- CC(C)C[C@H]1OC(O)=C2C1=NC1=C(C(=O)COC1)[C@H]2c1ccc(F)c(Br)c1 (stereo in doubt; 31a) — lower, 66%
- CC[C@H]1OC(O)=C2C1=NC1=C(C(=O)C(C)(C)OC1)[C@H]2c1ccc(F)c(Br)c1 (stereo in doubt; 36a) — lower, 89%
- CC[C@H]1OC(O)=C2C1=NC1=C(C(=O)COC1(C)C)[C@H]2c1ccc(F)c(Br)c1 (stereo in doubt; 38a) — lower, 77%
- CCC[C@H]1OC(O)=C2C1=NC1=C(C(=O)COC1)[C@H]2c1ccc(F)c(Cl)c1 (stereo in doubt; 39a) — lower, 74%
- CCC[C@H]1OC(O)=C2C1=NC1=C(C(=O)COC1)[C@H]2c1ccc(F)c(I)c1 (stereo in doubt; 41a) — lower, 81%
- CCC[C@H]1OC(O)=C2C1=NC1=C(C(=O)COC1)[C@H]2c1ccc(Cl)c(Cl)c1 (stereo in doubt; 42a) — lower, 87%
- CCC[C@H]1OC(O)=C2C1=NC1=C(C(=O)COC1)[C@H]2c1ccc(Cl)c(Cl)c1 (stereo in doubt; 42b) — lower, 62%
- CCC[C@H]1OC(O)=C2C1=NC1=C(C(=O)COC1)[C@H]2c1ccc(Cl)c(Br)c1 (stereo in doubt; 43a) — the same, 90%
- CCC[C@H]1OC(O)=C2C1=NC1=C(C(=O)COC1)[C@H]2c1ccc(Cl)c(Br)c1 (stereo in doubt; 43b) — higher, 99%
- CCC[C@H]1OC(O)=C2C1=NC1=C(C(=O)COC1)[C@H]2c1ccc(Br)c(Cl)c1 (stereo in doubt; 44a) — higher, 121%
- CCC[C@H]1OC(O)=C2C1=NC1=C(C(=O)COC1)[C@H]2c1ccc(Br)c(Cl)c1 (stereo in doubt; 44b) — higher, 92%
- CCC[C@H]1OC(O)=C2C1=NC1=C(C(=O)COC1)[C@H]2c1ccc(Br)c(Br)c1 (stereo in doubt; 45a) — higher, 104%
